Screening results (PubChem)
VIM-2 inhibitor: blocks Pseudomonas aeruginosa VIM-2 metallo-beta-lactamase; purified VIM-2, nitrocefin hydrolysis, epi-absorbance fluorescence; inhibition, % at 5.6 µM; 290,000 tested, 0.89% active;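 active = inhibition above the mean of all tested compounds plus 3 SD, cutoff set per screening run, cut at about 7.5% in these data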;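 note: red hydrolysis product quenches plate fluorescence so inhibitors raise well fluorescence; 0% = enzyme with DMSO and 100% = DMSO without enzyme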
MLLE-PAM2 inh: inhibitors of microRNA-mediated deadenylation, human PABP1 MLLE binding | P11940 | GST-MLLE / FITC-PAM2 fluorescence polarization | inhibition, % at 20 µM | 360,000 tested, 0.36% active; in the data active = inhibition above about 35%, passing the limit was not always enough;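 note: plate controls were DMSO wells with GST-MLLE for no effect and wells lacking GST-MLLE protein for full effect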
PABP FP inh: blocks human PABP binding to poly(A) RNA; 290,000 tested, 1% active; P11940; fluorescence polarization; calls only at 35 µM;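 note: calls also rest on retests at 20 µM and on dose response follow-up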
eIF4H inh: inhibitors of RNA binding by human eIF4H; Q15056; eIF4H fluorescence polarization binding assay; inhibition, % at 35 µM; 290,000 tested, 0.94% active;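 note: calls also rest on retests at 20 µM and on dose response follow-up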
IMP-1 inhibitor: inhibitors of Pseudomonas aeruginosa IMP-1 metallo-beta-lactamase; purified IMP-1, nitrocefin hydrolysis, epi-absorbance fluorescence; inhibition, % at 5.6 µM; 290,000 tested, 0.45% active; AID 1556;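 active = inhibition above the mean plus 3 SD of all compounds in the same screening run, cut at about 4.5% in these data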;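 note: 0% = IMP-1 with DMSO and 100% = DMSO wells lacking enzyme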
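Material – recombinant IMP-1 enzyme, purified · Amount – IMP-1 0.2 nM before substrate addition · Medium – HEPES buffer pH 7.1 with ZnSO4 and Brij 35 · Timing – 25 °C, 15 min preincubation, 25 min reaction · Measured by – plate fluorescence quenching by hydrolysis product, ex 480/em 530 nm · Read-out – percent enzyme inhibition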
Numbers without * were called inactive; i = inactive; ? = inconclusive; / = no result given; + = active, no number. In the library only some 2.2% were active in any assay of this set; here they are far more common. Unless noted, the rule behind the calls is not given here.

SMILES | VIM-2 inhibitor | MLLE-PAM2 inh | PABP FP inh | eIF4H inh | IMP-1 inhibitor
Cc1ccc(NC(=S)N(CCCN2CCN(C)CC2)Cc2cccs2)cc1 | -7.5 | -44.1 | i | -7.2 | -3.3
O=C(CSc1nc(O)cc(=O)n1-c1ccccc1)Nc1ccc2c3c(cccc13)CC2 | -2.5 | 11.5 | + | 71.3* | -0.7
O=C(O)CN1C(=O)c2cccc(Oc3ccc(Cl)cc3)c2C1=O | -0.3 | 5.4 | i | -9.0 | 11.8*
COC[C@@H]1CCCN1[C@H]1CS(=O)(=O)N[C@@H]1COCc1ccccc1 | / | 0.9 | / | / | /
COc1ccc(CCNC(=O)CSc2ccc(-c3ccncc3)nn2)cc1 | -2.4 | 3.2 | i | 1.1* | -2.4
CCN(CC)CCCN1C(=O)C(=O)/C(=C(/O)c2ccc3c(c2)OCO3)C1c1ccccn1 (stereo unspecified) | -3.3 | / | / | / | -3.0
CC(C)n1nccc1NC(=O)Nc1ccccc1 | -0.1 | 9.2 | i | -14.9 | 9.1*
CCN(CC)c1ccc2nc3c4ccccc4c(=O)cc-3oc2c1 | 6.9 | / | i | 34.4 | 0.4
COc1ccc(C[C@@H]2CN3C(=NC[C@@H]3C)N2CCNC(=O)c2ccc(C)c(Br)c2)cc1 | -2.7 | 1.7 | i | -5.1 | -2.6
COc1ccccc1-c1n[nH]c(=S)n1-c1ccccc1 | 8.9* | 3.2 | i | 6.5 | -3.3
CC(c1ccccc1)N(NC(=O)C(O)(c1ccccc1)c1ccccc1)C(=O)c1ccccc1 (stereo unspecified) | -2.6 | 10.8 | i | -3.0 | -1.0
COc1ccc(CCC(=O)NC2CCCc3ccccc32)cc1OC (stereo unspecified) | -0.5 | -43.4 | i | 3.3 | 2.5
Cc1ccc(C(=O)Nc2nc3ccccc3c(=O)s2)cc1 | -2.8 | 46.0* | i | 4.3 | -2.0
CC1=CC2=NC(=O)/C(=C\c3cc(C)n(-c4cccc(Cl)c4)c3C)C(=N)N2O1 | -2.0 | -4.2 | i | 12.8 | -3.1
Cc1c(C=O)c2ccccn2c1C(=O)c1cccs1 | 8.3* | 31.8 | + | 94.1* | -1.9
COc1ccc(CCC(=O)Nc2sc(C(=O)N(C)C)c(C)c2C#N)cc1 | -4.3 | 10.6 | i | 4.5 | -1.1
CC(=O)Nc1ccc(-c2ccccc2)s1 | -1.6 | -139.1 | + | 69.2 | -1.2
CN1/C(=C\C(=O)c2cccc([N+](=O)[O-])c2)Sc2ccccc21 | -0.4 | 39.0* | i | 11.1 | -3.8
CCOC(=O)c1sc2nc3c(SCC(=O)O)cc(C(=O)c4cc(F)ccc4O)cn3c(=O)c2c1C | -1.8 | -18.9 | i | 11.7 | -1.6
Cc1cc(O)ccc1C1(c2ccc(O)cc2C)OC(=O)c2ccccc21 | -0.1 | -4.0 | i | -4.7 | -2.4
CCCCN(C=O)c1c(CC)nc2ccc(C(=O)N3CCN(S(=O)(=O)CC)CC3)cn12 | / | 8.8 | / | / | /
Cc1cc(C(=O)COc2ccc(Br)cc2F)c(C)n1CC1CCCO1 (stereo unspecified) | / | -2.4 | / | / | /
Cn1c2ccc(Br)cc2c2nnc(SCC(=O)O)nc21 | 9.8* | 31.7 | i | -4.4 | 1.9
Cc1ccc(O)c(CNc2nccs2)c1 | -1.2 | 14.5 | i | 8.4 | -1.1
CC(Oc1ccc(F)cc1)C(=O)Nc1cccc(-c2nn[nH]n2)c1 (stereo unspecified) | -2.2 | 24.9 | i | -1.9 | -0.2
SMILES | VIM-2 inhibitor | MLLE-PAM2 inh | PABP FP inh | eIF4H inh | IMP-1 inhibitor
CCN(CC)C(=O)CSc1nnc2nnc3cc(Cl)ccc3n12 | 1.2 | 67.1* | ? | ? | -0.3
Cc1onc(-c2c(F)cccc2Cl)c1C(=O)NC(=S)NC1CCSC1=O (stereo unspecified) | -1.2 | 43.6* | i | -0.7 | -2.4
C=CC(=O)NCC1OCCc2ccccc21 (stereo unspecified) | -2.2 | 4.7 | i | 0.3 | -1.4
O=NN(Cc1cccnc1)C(=O)NC1CCCCC1 | / | 7.8 | / | / | /
CCc1c(C)nc2ncnn2c1NCCc1ccc(OC)cc1 | 8.9* | 1.8 | i | -19.8 | -3.9
O=[N+]([O-])c1ccc(NN=Cc2cccc3ccccc23)cc1 | / | -117.9 | / | / | /
Cn1c(COc2ccccc2)nnc1SCC(=O)Nc1ccc2c(c1)OCO2 | -5.2 | -10.9 | i | -0.9 | -2.6
COc1ccc(NS(=O)(=O)c2cccs2)cn1 | -2.4 | 4.6 | i | 0.4 | -3.1
Cc1ccc(N2C=Nc3ccc(C)c4nc(C)cc2c34)cc1 | 11.2* | 22.9 | i | -1.1 | -0.7
CC(C)(C)c1cc(-c2csc(Nc3ccccc3)[n+]2Cc2ccc(C(=O)O)cc2)cc(C(C)(C)C)c1O | -2.0 | -10.1 | + | 52.4* | -2.0
CN(C(=O)CSc1nnc(-c2ccncc2)n1-c1ccccc1)C1CCS(=O)(=O)C1 (stereo unspecified) | -1.7 | 2.6 | i | 2.5 | -0.3
CC(O)c1n(C)c(Cl)c[n+]1C (stereo unspecified) | -2.2 | -120.2 | + | 0.4 | 1.6
Cc1nnc(NC(=O)c2ccc3ccccc3n2)s1 | -5.6 | 2.5 | i | 5.2 | -4.6
Cc1cccc(-n2c(-c3ccoc3C)n[nH]c2=S)c1 | 9.1* | -15.4 | i | 7.6 | -1.3
Cc1ccccc1N1CCN(CCC(=O)Nc2ccc(F)cc2)CC1 | -2.9 | 12.2 | i | -8.5 | -1.3
CC(=O)N1c2ccc(C)cc2C(c2ccccc2)CC1C (stereo unspecified) | 1.0 | 2.9 | i | 6.0 | 13.8*
CCc1ccc(S(=O)(=O)/N=C2\C=CC(=O)c3ccccc32)cc1 | -2.7 | / | i | -1.1 | -2.9
CN(C)c1oc(-c2ccccc2Cl)nc1C#N | 1.4 | -5.7 | i | -12.0 | -1.6
O=[N+]([O-])c1ccc(/C=[N+](\[O-])[C@@H]2CCCC[C@@H]2/[N+]([O-])=C/c2ccc([N+](=O)[O-])o2)o1 | -2.2 | 5.5 | + | 81.0* | -4.4
c1ccc(CN2CCOCC2)cc1 | -7.0 | 4.9 | i | -10.4 | -3.1
O=C(CSc1n[nH]c(-c2ccccn2)n1)Nc1ccccc1F | 9.6* | -6.3 | i | 13.1 | -3.6
C/C(=N\NC(=O)c1cccc([N+](=O)[O-])c1)c1ccco1 | -3.0 | 10.2 | ? | ? | -2.4
CN(C)CCCN1C(=O)c2cccc3cccc(c23)C1=O | 7.8* | 6.2 | i | 8.8 | -4.1
CC(C)OCCCNc1ncnc2c1nc1n2CCCC1 | -0.6 | 3.5 | + | 93.5* | -1.7
COc1ccc(OC(=O)CN2C(=O)C3C4CCC(C4)C3C2=O)cc1 (stereo unspecified) | 3.6 | -3.0 | + | 63.9 | 1.0
SMILES | VIM-2 inhibitor | MLLE-PAM2 inh | PABP FP inh | eIF4H inh | IMP-1 inhibitor
CCOC(=O)c1ccccc1NC(=O)N1CCn2c(C)ccc2C1CC (stereo unspecified) | -1.2 | 4.8 | + | ? | -2.0
CCOc1cc(/C=C2\SC(=O)N(c3ccc(O)cc3)C2=O)ccc1O | 10.2* | -80.8 | i | 28.0 | -1.8
C#CCOCCOCCOCCNc1nc(N2CCN(C(=O)[C@H]([C@@H](C)CC)n3cc([C@@H](N)CO)nn3)CC2)nc(N2CCN(C(=O)[C@H]([C@@H](C)CC)n3cc([C@@H](N)CC(C)C)nn3)CC2)n1 | -0.6 | 41.3* | ? | ? | -0.6
CN1C(=O)Nc2cccc3cccc1c23 | 2.4 | -1.9 | i | -0.9 | -1.6
Fc1cccc(F)c1/C=N/NC(=S)Nc1cccnc1 | 2.6 | 21.6 | i | -2.4 | -1.9
O=C(NCc1ccccc1)c1sc(=S)n2c1[nH]c(=O)c1ccccc12 | -0.7 | 25.1 | i | 1.9 | -1.8
CN1CCN(C(=O)c2cnn3c(C(F)(F)F)cc(-c4cccs4)nc23)CC1 | 8.6* | -0.5 | i | 3.7 | -4.0
CCN1CCc2c(sc(NC(=O)Nc3ccc(Cl)c(Cl)c3)c2C(N)=O)C1 | -0.4 | i | i | ? | 1.2
